Reference: paper PMC10091778 (Drug Development Research, 2022)

Assays:
[1] = tested on: 4T1 murine triple negative breast cancer cells; experiment: Resazurin cell viability assay on 4T1 cells; assay type: cell-based; settings: Mus musculus, 4T1, 72 h, read-out: IC50 4T1
How it was run: (§1)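 Cells were seeded in 96-well plates (4T1 10,000, A549 10,000, HL-60 20,000 per well), with adherent lines settling overnight. Test compound came from a 10 mM DMSO stock, serially diluted in medium to 1.56–50 µM (some 39 nM–12.5 µM), for 72 h; three biological replicates. Resazurin (0.15 mg/ml stock, 20 µl per 100 µl) ran 2 h at 37 °C, read at 530/580 nm. Viability was set against untreated and blank wells; IC50 from curves.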

[2] = tested on: HL‐60 human acute promyelocytic leukemia cells; experiment: Resazurin cell viability assay on HL-60 cells; assay type: cell-based; settings: HL-60, 72 h, read-out: IC50 HL‐60
How it was run: as §1

[3] = tested on: 4T1, A549, and HL‐60 cells; assay type: cell-based; settings: resazurin assay, 72 h, up to 50 µM, three cancer cell lines
How it was run: as §1

HL‐60 cells [4] = experiment: Sub-G1 DNA fragmentation analysis by flow cytometry; assay type: cell-based, human; settings: 6 µM, 72 h; mean ± SD; untreated 11.7 ± 1.2%
HL‐60 cells [5] = experiment: Annexin V / propidium iodide flow cytometry; assay type: cell-based, human; settings: 6 µM, 24 h; for Early apoptotic cells (AnnV+/PI−): untreated 1.9 ± 0.5%; for Late apoptotic cells (AnnV+/PI+): untreated 9.5 ± 2.7%; for Living cells (AnnV−/PI−): untreated 85 ± 3.9%
How it was run: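 HL-60 cells (100,000) were treated for 24 h at 1, 3 or 6 µM, then resuspended in Annexin V binding buffer (0.01 M HEPES, 0.14 M NaCl, 2.5 mM CaCl2). Annexin V-Alexa 488 was added for 15 min in the dark at room temperature, then PI (10 µg/ml). Quadrant percentages were taken by flow cytometry; three biological replicates, mean ± SD; two-tailed t test against untreated.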

HL‐60 cells [6] = experiment: Mitochondrial membrane depolarization by JC-1 staining; assay type: cell-based, human; settings: 16 h, untreated 7.6 ± 0.6%; for Cells with green JC‐1 accumulation (depolarized MMP): 3 µM; for Cells with green JC‐1 monomers (depolarized MMP): 6 µM
HL‐60 cells [7] = experiment: Cell cycle analysis by flow cytometry; assay type: cell-based, human; settings: 72 h; for Cells in G2/M phase: untreated 17.3 ± 1.7%

Compound	IC50 [1] [µM]	IC50 [2] [µM]	Cytotoxic / antiproliferative activity in words [3]	further results
CCOC(=O)c1[nH]c(N)nc1-c1cccc(NC(=O)c2cc3ccccc3[nH]2)c1 [Compound 16, Ethyl 4‐(3‐(1H‐indole‐2‐carboxamido)phenyl)−2‐amino‐1H‐imidazole‐5‐carboxylate]	19.3	14.4	–	–
CCOC(=O)c1[nH]c(N)nc1-c1cccc(NC(=O)c2ccc3cccc(O)c3n2)c1 [Compound 17, Ethyl 2‐amino‐4‐(3‐(8‐hydroxyquinoline‐2‐carboxamido)phenyl)−1H‐imidazole‐5‐carboxylate]	17.1	5.81	low antiproliferative activity	–
Nc1nc(-c2cccc(NC(=O)c3ccc4cccc(O)c4n3)c2)c(C(=O)c2ccccc2)[nH]1 [Compound 18, N‐(3‐(2‐amino‐5‐benzoyl‐1H‐imidazol‐4‐yl)phenyl)−8‐hydroxyquinoline‐2‐carboxamide]	13.9	8.95	low antiproliferative activity	–
Nc1nc(-c2cccc(NC(=O)c3ccc4ccccc4n3)c2)c(C(=O)c2ccccc2)[nH]1 [Compound 19, N‐(3‐(2‐amino‐5‐benzoyl‐1H‐imidazol‐4‐yl)phenyl)quinoline‐2‐carboxamide]	–	–	completely inactive	–
Nc1nc(-c2cccc(NC(=O)c3ccccn3)c2)c(C(=O)c2ccccc2)[nH]1 [Compound 20, N‐(3‐(2‐amino‐5‐benzoyl‐1H‐imidazol‐4‐yl)phenyl)picolinamide]	30.7	24.8	–	–
Nc1nc(-c2cccc(NC(=O)c3cc(Br)c[nH]3)c2)c(C(=O)c2ccccc2)[nH]1 [Compound 21, N‐(3‐(2‐amino‐5‐benzoyl‐1H‐imidazol‐4‐yl)phenyl)‐4‐bromo‐1H‐pyrrole‐2‐carboxamide]	–	–	completely inactive	–
Nc1nc(-c2cccc(NC(=O)c3ccc[nH]3)c2)c(C(=O)c2ccccc2)[nH]1 [Compound 22, N‐(3‐(2‐amino‐5‐benzoyl‐1H‐imidazol‐4‐yl)phenyl)‐1H‐pyrrole‐2‐carboxamide]	–	6.9	low antiproliferative activity	–
Nc1nc(-c2cccc(NC(=O)c3cc4cc(F)ccc4[nH]3)c2)c(C(=O)c2ccccc2)[nH]1 [Compound 23, N‐(3‐(2‐amino‐5‐benzoyl‐1H‐imidazol‐4‐yl)phenyl)‐5‐fluoro‐1H‐indole‐2‐carboxamide]	9.05	5.21	hampered the viability of all three tested cell lines	DNA fragmentation (sub‐G1 population) of HL‐60 cells (HL‐60 cells [4]): 22.9 ± 1.2%; Early apoptotic cells (AnnV+/PI−) (HL‐60 cells [5]; mean ± SD): 3.2 ± 0.7%; Late apoptotic cells (AnnV+/PI+) (HL‐60 cells [5]; mean ± SD): 15.5 ± 3.9%; Living cells (AnnV−/PI−) (HL‐60 cells [5]; mean ± SD): 76.8 ± 3.5%; Cells with green JC‐1 accumulation (depolarized MMP) (HL‐60 cells [6]): 9.1 ± 0.2%; Cells with green JC‐1 monomers (depolarized MMP) (HL‐60 cells [6]): 13.4 ± 0.8%; Cells in G2/M phase (HL‐60 cells [7]; 3 µM): 22.4 ± 1.6%; Cells in G2/M phase (HL‐60 cells [7]; 6 µM): 39.2 ± 3.1%; Effect on cell cycle distribution, in words (HL‐60 cells [7]): significantly disturbed cell cycle distribution
CCOC(=O)c1[nH]c(N)nc1-c1cccc(NC(=O)c2cc3cc(OC)ccc3[nH]2)c1 [Compound 24, Ethyl 2‐amino‐4‐(3‐(5‐methoxy‐1H‐indole‐2‐carboxamido)phenyl)‐1H‐imidazole‐5‐carboxylate]	12.6	7.57	low antiproliferative activity	–
Nc1nc(-c2cccc(NC(=O)c3cc4ccccc4[nH]3)c2)c(C(=O)c2ccccc2)[nH]1 [Compound 25, N‐(3‐(2‐amino‐5‐benzoyl‐1H‐imidazol‐4‐yl)phenyl)‐1H‐indole‐2‐carboxamide]	–	6.34	low antiproliferative activity	–
COc1ccc2[nH]c(C(=O)Nc3cccc(-c4nc(N)[nH]c4C(C)=O)c3)cc2c1 [Compound 26, N‐(3‐(5‐acetyl‐2‐amino‐1H‐imidazol‐4‐yl)phenyl)‐5‐methoxy‐1H‐indole‐2‐carboxamide]	35	24.8	–	–
COc1ccc2[nH]c(C(=O)Nc3cccc(-c4nc(N)[nH]c4C(=O)c4ccccc4)c3)cc2c1 [Compound 27, N‐(3‐(2‐amino‐5‐benzoyl‐1H‐imidazol‐4‐yl)phenyl)‐5‐methoxy‐1H‐indole‐2‐carboxamide]	11.7	3.12	hampered the viability of all three tested cell lines	DNA fragmentation (sub‐G1 population) of HL‐60 cells (HL‐60 cells [4]): 53.8 ± 7.3%; Early apoptotic cells (AnnV+/PI−) (HL‐60 cells [5]; mean ± SD): 16.1 ± 0.6%; Necrotic cells (AnnV−/PI+) (HL‐60 cells [5]; mean ± SD, untreated 3.6 ± 1.6%): 2.5 ± 0.3%; Late apoptotic cells (AnnV+/PI+) (HL‐60 cells [5]; mean ± SD): 50.7 ± 0.9%; Living cells (AnnV−/PI−) (HL‐60 cells [5]; mean ± SD): 30.5 ± 0.7%; Cells with green JC‐1 accumulation (depolarized MMP) (HL‐60 cells [6]): 13.3 ± 1.1%; Cells with green JC‐1 monomers (depolarized MMP) (HL‐60 cells [6]): 42.4 ± 0.8%
CC(=O)c1[nH]c(N)nc1-c1cccc(NC(=O)c2cc3cc(F)ccc3[nH]2)c1 [Compound 30, N‐(3‐(5‐acetyl‐2‐amino‐1H‐imidazol‐4‐yl)phenyl)‐5‐fluoro‐1H‐indole‐2‐carboxamide]	25.3	25	–	–
CCOC(=O)c1[nH]c(N)nc1-c1cccc(NC(=O)c2cc3cc(F)ccc3[nH]2)c1 [Compound 31, Ethyl 2‐amino‐4‐(3‐(5‐fluoro‐1H‐indole‐2‐carboxamido)phenyl)‐1H‐imidazole‐5‐carboxylate]	14.4	10	–	–
Nc1nc(-c2cc(NC(=O)c3cc4cc(Br)ccc4[nH]3)ccc2Cl)c(C(=O)c2ccccc2)[nH]1 [Compound 32, N‐(3‐(2‐amino‐5‐benzoyl‐1H‐imidazol‐4‐yl)‐4‐chlorophenyl)‐5‐bromo‐1H‐indole‐2‐carboxamide]	12.4	7.82	hampered the viability of all three tested cell lines	Late apoptotic cells (AnnV+/PI+) (HL‐60 cells [5]; mean ± SD): 11.7 ± 2.6%; Living cells (AnnV−/PI−) (HL‐60 cells [5]; mean ± SD): 78.9 ± 1.6%; Concentrations at which arrest in G0/G1 phase occurred (HL‐60 cells [7]): 1 to 6 µM; Effect on cell cycle distribution, in words (HL‐60 cells [7]): significantly disturbed cell cycle distribution
Nc1nc(-c2cc(Cl)cc(NC(=O)c3cc4cc(Br)ccc4[nH]3)c2)c(C(=O)c2ccccc2)[nH]1 [Compound 33, N‐(3‐(2‐amino‐5‐benzoyl‐1H‐imidazol‐4‐yl)‐5‐chlorophenyl)‐5‐bromo‐1H‐indole‐2‐carboxamide]	11.5	6.44	hampered the viability of all three tested cell lines	Late apoptotic cells (AnnV+/PI+) (HL‐60 cells [5]; mean ± SD): 15.6 ± 1.8%; Living cells (AnnV−/PI−) (HL‐60 cells [5]; mean ± SD): 79.1 ± 1.9%; Cells in G0/G1 phase (HL‐60 cells [7]; 6 µM, control 64.3 ± 1.9%): 74.1 ± 1.4%; Concentrations at which arrest in G0/G1 phase occurred (HL‐60 cells [7]): 3 to 6 µM; Effect on cell cycle distribution, in words (HL‐60 cells [7]): significantly disturbed cell cycle distribution
Cc1ccc(NC(=O)c2cc3cc(Br)ccc3[nH]2)cc1-c1nc(N)[nH]c1C(=O)c1ccccc1 [Compound 34, N‐(3‐(2‐amino‐5‐benzoyl‐1H‐imidazol‐4‐yl)‐4‐methylphenyl)‐5‐bromo‐1H‐indole‐2‐carboxamide]	27	24.3	–	–
Nc1nc(-c2ccc(NC(=O)c3cc4cc(Br)ccc4[nH]3)cc2)c(C(=O)c2ccccc2)[nH]1 [Compound 35, N‐(4‐(2‐amino‐5‐benzoyl‐1H‐imidazol‐4‐yl)phenyl)‐5‐bromo‐1H‐indole‐2‐carboxamide]	11	6.77	hampered the viability of all three tested cell lines	AnnexinV translocation, in words (HL‐60 cells [5]): did not influenced AnnexinV translocation significantly; Cells in G2/M phase (HL‐60 cells [7]; 1 µM): 20.8 ± 0.4%; Effect on cell cycle distribution, in words (HL‐60 cells [7]): significantly disturbed cell cycle distribution
